Results published in ChEMBL document CHEMBL4257566, “Design, synthesis and structure-based optimization of novel isoxazole-containing benzamide derivatives as FtsZ modulators” (Eur J Med Chem, 2018).
In brackets after ≈: the same amount, converted by molar mass.

Columns and labels:
[1] = tested on: Staphylococcus aureus; assay: Antibacterial activity against clinical isolate of penicillin-resistant Staphylococcus aureus after 24 hrs by broth microdilution based CLSI method; assay type: functional
[2] = tested on: Bacillus pumilus; assay: Antibacterial activity against Bacillus pumilus CMCC63202 after 24 hrs by broth microdilution based CLSI method; assay type: functional; details: CMCC63202, 24 h
[3] = tested on: Pseudomonas aeruginosa; assay: Antibacterial activity against Pseudomonas aeruginosa ATCC 27853 after 24 hrs by broth microdilution based CLSI method; assay type: functional; details: ATCC 27853, 24 h
[4] = tested on: Staphylococcus aureus; assay: Antibacterial activity against methicillin-resistant Staphylococcus aureus ATCC 43300 after 24 hrs by broth microdilution based CLSI method; assay type: functional; details: ATCC 43300, 24 h
[5] = tested on: Staphylococcus aureus; assay: Antibacterial activity against Staphylococcus aureus; assay type: functional
Outline: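 CLSI broth microdilution: log-phase bacteria added to 2-fold serial dilutions (64 to 0.125 µg/mL) in cation-adjusted Mueller-Hinton broth, incubated aerobically 24 h at 37 °C. MIC read by turbidity as the last well showing no growth.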

[6] = tested on: Bacillus subtilis; assay: Antibacterial activity against Bacillus subtilis ATCC 9372 after 24 hrs by broth microdilution based CLSI method; assay type: functional; details: ATCC 9372, 24 h
[7] = tested on: Staphylococcus aureus; assay: Antibacterial activity against Staphylococcus aureus ATCC 25923 after 24 hrs by broth microdilution based CLSI method; assay type: functional; details: ATCC 25923, 24 h
[8] = tested on: Escherichia coli; assay: Antibacterial activity against Escherichia coli ATCC 25922 after 24 hrs by broth microdilution based CLSI method; assay type: functional; details: ATCC 25922, 24 h
[9] = tested on: HeLa; assay: Cytotoxicity in human HeLa cells assessed as reduction in cell viability after 36 hrs by MTT assay; assay type: cell-based
Outline: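 HeLa cells seeded at 10⁴ cells/well and left overnight, then exposed to compound for 36 h. MTT (5 mg/mL solution) added for 4 h at 37 °C, medium replaced by DMSO for 10 min, absorbance read at 570 nm.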

[10] = tested on: Bacillus subtilis; assay: Potency index, ratio of PC190723 MIC to test compound MIC for antibacterial activity against Bacillus subtilis ATCC 9372 after 24 hrs by broth microdilution based CLSI method

SMILES	MIC [1] [µg/mL]	MIC [2] [µg/mL]	MIC [3] [µg/mL]	MIC [4] [µg/mL]	MIC [5] [µg/mL]	MIC [6] [µg/mL]	MIC [7] [µg/mL]	MIC [8] [µg/mL]	IC50 [9] [µg/mL]	Ratio [10]
NC(=O)c1c(F)ccc(OCc2nc3cc(Cl)cnc3s2)c1F	1 (≈ 2.81 µM)	0.5 (≈ 1.41 µM)	> 64	1 (≈ 2.81 µM)	1 (≈ 2.81 µM)	0.5 (≈ 1.41 µM)	1 (≈ 2.81 µM)	> 64	–	–
NC(=O)c1c(F)ccc(OCc2ccccc2)c1F	–	–	–	–	32 (≈ 122 µM)	–	–	–	–	–
CCCCC(CC)COc1ccc(F)c(C(N)=O)c1F (configuration not stated)	–	–	–	–	4 (≈ 14 µM)	–	–	–	–	–
Cc1cc(C(C)(C)C)cc(C)c1-c1cc(COc2ccc(F)c(C(N)=O)c2F)no1	2 (≈ 4.83 µM)	0.06 (≈ 0.145 µM)	> 64	2 (≈ 4.83 µM)	–	> 64	1 (≈ 2.41 µM)	> 64	> 128	–
CC(C)(C)c1ccc(-c2ccc(CNC(=N)N)cc2)cc1	–	–	–	–	1 (≈ 3.55 µM)	–	–	–	–	–
Nc1nonc1C(=O)N/N=C/c1cc(Cl)cc(Cl)c1O	–	–	–	–	16 (≈ 50.6 µM)	–	–	–	–	–
NC(=O)c1c(F)ccc(OCc2cc(-c3ccc(-c4ccccc4)cc3)no2)c1F	> 64	> 64	> 64	> 64	–	> 64	> 64	> 64	–	–
NC(=O)c1c(F)ccc(OCc2cc(-c3ccc(-c4cccc5ccccc45)cc3)no2)c1F	> 64	> 64	> 64	> 64	–	> 64	> 64	> 64	–	–
Cc1cccc(-c2cc(COc3ccc(F)c(C(N)=O)c3F)no2)c1	> 64	> 64	> 64	> 64	–	32 (≈ 92.9 µM)	> 64	> 64	–	–
NC(=O)c1c(F)ccc(OCc2cc(-c3ccccc3Cl)no2)c1F	> 64	16 (≈ 43.9 µM)	> 64	> 64	–	8 (≈ 21.9 µM)	> 64	> 64	–	–
NC(=O)c1c(F)ccc(OCc2cc(-c3cccs3)no2)c1F	> 64	> 64	> 64	> 64	–	32 (≈ 95.1 µM)	> 64	> 64	–	–
NC(=O)c1c(F)ccc(OCc2cc(-c3ccc(Cl)cc3Cl)no2)c1F	> 64	0.5 (≈ 1.25 µM)	> 64	4 (≈ 10 µM)	–	0.5 (≈ 1.25 µM)	8 (≈ 20 µM)	> 64	–	–
NC(=O)c1c(F)ccc(OCc2cc(-c3ccccc3)no2)c1F	> 64	> 64	> 64	> 64	–	64 (≈ 194 µM)	> 64	> 64	–	–
NC(=O)c1c(F)ccc(OCc2cc(-c3ccc(Cl)cc3)no2)c1F	> 64	> 64	> 64	> 64	–	4 (≈ 11 µM)	> 64	> 64	–	–
CCOc1ccc(-c2cc(COc3ccc(F)c(C(N)=O)c3F)on2)cc1	> 64	> 64	> 64	> 64	–	1 (≈ 2.67 µM)	> 64	> 64	–	–
CCOc1ccc(-c2cc(COc3ccc(F)c(C(N)=O)c3F)no2)cc1	> 64	> 64	> 64	> 64	–	> 64	> 64	> 64	–	–
COc1ccccc1-c1cc(COc2ccc(F)c(C(N)=O)c2F)on1	> 64	> 64	> 64	> 64	–	> 64	> 64	> 64	–	–
NC(=O)c1c(F)ccc(OCc2cc(-c3cccc(Cl)c3)on2)c1F	> 64	> 64	> 64	> 64	–	8 (≈ 21.9 µM)	> 64	> 64	–	–
NC(=O)c1c(F)ccc(OCc2cc(-c3ccc(Cl)c(Cl)c3)on2)c1F	> 64	> 64	> 64	> 64	–	> 64	> 64	> 64	–	–
CN(C)c1ccc(-c2cc(COc3ccc(F)c(C(N)=O)c3F)on2)cc1	> 64	> 64	> 64	> 64	–	> 64	> 64	> 64	–	–
COc1cc(-c2cc(COc3ccc(F)c(C(N)=O)c3F)on2)cc(OC)c1OC	> 64	> 64	> 64	> 64	–	> 64	> 64	> 64	–	–
N#Cc1ccc(-c2cc(COc3ccc(F)c(C(N)=O)c3F)on2)cc1	> 64	> 64	> 64	> 64	–	64 (≈ 180 µM)	> 64	> 64	–	–
COc1ccc(-c2cc(COc3ccc(F)c(C(N)=O)c3F)on2)cc1OC	> 64	> 64	> 64	> 64	–	> 64	> 64	> 64	–	–
CC(C)=Cc1cc(COc2ccc(F)c(C(N)=O)c2F)on1	> 64	> 64	> 64	> 64	–	32 (≈ 104 µM)	> 64	> 64	–	–
CCCCOc1cccc(-c2cc(COc3ccc(F)c(C(N)=O)c3F)on2)c1	> 64	> 64	> 64	> 64	–	64 (≈ 159 µM)	> 64	> 64	–	–
COc1ccc(-c2cc(COc3ccc(F)c(C(N)=O)c3F)on2)cc1	> 64	> 64	> 64	4 (≈ 11.1 µM)	–	3 (≈ 8.33 µM)	64 (≈ 178 µM)	> 64	–	–
COc1cccc(-c2cc(COc3ccc(F)c(C(N)=O)c3F)no2)c1	> 64	> 64	> 64	> 64	–	64 (≈ 178 µM)	> 64	> 64	–	–
CCCCOc1ccc(-c2cc(COc3ccc(F)c(C(N)=O)c3F)on2)cc1	> 64	> 64	> 64	> 64	–	> 64	> 64	> 64	–	–
CCCCc1ccc(-c2cc(COc3ccc(F)c(C(N)=O)c3F)on2)cc1	> 64	0.25 (≈ 0.647 µM)	> 64	2 (≈ 5.18 µM)	–	0.03 (≈ 0.0776 µM)	> 64	> 64	–	>16
